The text below walks through data of ChEMBL document CHEMBL1132328, “4-Hydroxy-1-[2-(4-hydroxyphenoxy)ethyl]-4-(4-methylbenzyl)piperidine: a novel, potent, and selective NR1/2B NMDA receptor antagonist” (J Med Chem, 1999).

The target in experiment [1] is T1, Adrenergic receptor alpha-1 (Rattus norvegicus, UniProt P15823+P23944+P43140).
T1 sequence (P15823 whole entry): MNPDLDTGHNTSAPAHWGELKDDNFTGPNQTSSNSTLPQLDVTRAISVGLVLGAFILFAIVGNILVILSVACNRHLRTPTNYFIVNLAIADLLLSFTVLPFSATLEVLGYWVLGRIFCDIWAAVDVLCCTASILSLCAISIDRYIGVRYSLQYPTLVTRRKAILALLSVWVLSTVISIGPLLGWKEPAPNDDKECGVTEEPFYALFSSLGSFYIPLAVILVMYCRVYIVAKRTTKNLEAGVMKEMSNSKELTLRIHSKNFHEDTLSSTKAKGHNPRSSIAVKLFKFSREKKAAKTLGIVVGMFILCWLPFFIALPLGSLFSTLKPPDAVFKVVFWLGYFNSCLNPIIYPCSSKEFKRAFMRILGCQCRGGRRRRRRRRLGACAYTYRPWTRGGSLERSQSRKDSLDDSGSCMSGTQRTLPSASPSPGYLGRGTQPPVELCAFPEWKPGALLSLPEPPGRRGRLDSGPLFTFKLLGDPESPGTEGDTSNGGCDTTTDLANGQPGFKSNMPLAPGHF
T1 sequence (P23944 whole entry): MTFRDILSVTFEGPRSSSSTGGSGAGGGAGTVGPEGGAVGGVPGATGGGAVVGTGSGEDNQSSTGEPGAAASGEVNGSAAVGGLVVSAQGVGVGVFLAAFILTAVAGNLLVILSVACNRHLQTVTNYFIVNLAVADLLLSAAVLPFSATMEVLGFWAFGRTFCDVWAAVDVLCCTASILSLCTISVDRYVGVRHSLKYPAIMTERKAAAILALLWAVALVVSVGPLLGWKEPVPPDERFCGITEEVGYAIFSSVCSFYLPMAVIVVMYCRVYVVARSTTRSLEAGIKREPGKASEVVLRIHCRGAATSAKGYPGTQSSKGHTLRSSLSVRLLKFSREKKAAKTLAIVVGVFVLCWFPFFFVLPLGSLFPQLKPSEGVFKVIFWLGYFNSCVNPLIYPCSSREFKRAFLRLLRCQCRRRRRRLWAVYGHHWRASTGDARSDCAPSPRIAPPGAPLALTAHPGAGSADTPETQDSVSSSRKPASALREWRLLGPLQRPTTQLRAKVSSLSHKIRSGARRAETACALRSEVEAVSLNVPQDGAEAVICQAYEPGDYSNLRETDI
T1 sequence (P43140 whole entry): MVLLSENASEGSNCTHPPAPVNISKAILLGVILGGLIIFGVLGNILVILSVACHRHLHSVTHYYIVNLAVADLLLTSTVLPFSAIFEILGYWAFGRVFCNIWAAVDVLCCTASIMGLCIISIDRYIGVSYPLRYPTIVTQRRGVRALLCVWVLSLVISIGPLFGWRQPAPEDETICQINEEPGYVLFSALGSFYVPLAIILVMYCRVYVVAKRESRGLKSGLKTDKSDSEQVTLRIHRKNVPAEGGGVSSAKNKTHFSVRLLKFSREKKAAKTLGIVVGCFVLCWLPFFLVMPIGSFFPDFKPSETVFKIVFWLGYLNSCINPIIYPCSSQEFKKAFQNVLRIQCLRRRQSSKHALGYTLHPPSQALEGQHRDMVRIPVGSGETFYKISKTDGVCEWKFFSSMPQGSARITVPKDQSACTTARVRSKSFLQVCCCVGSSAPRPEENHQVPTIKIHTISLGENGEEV
Briefly: Affinity for alpha-1 adrenergic receptor in rat was determined by [3H]- prazosin binding assay. The method, boiled down: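 Rat cortex membranes (sucrose/Tris homogenate, washed three times in 140 mM NaCl/5 mM MgCl2/50 mM Tris-HCl pH 7.4) incubated with 0.8 nM [3H]prazosin for 60 min at room temperature. Test compounds at nine concentrations in duplicate, 1% DMSO final. Nonspecific binding defined with phentolamine. Reaction stopped by filtration through GF/B filters, then scintillation counting. IC50 from a sigmoidal fit.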

The target in experiment [2] is Glutamate NMDA receptor; Grin1/Grin2c (Rattus norvegicus, UniProt P35439+Q00961). The experiment is described as follows: In vitro inhibitory concentration against NMDA responses at NR1A/2C receptors expressed in Xenopus oocytes. Format: functional, cell-based, Oocyte.
For experiment [3], the target named is Glutamate NMDA receptor; Grin1/Grin2b (Rattus norvegicus, UniProt P35439+Q00960). The experiment is described as follows: In vitro inhibitory concentration against NMDA responses at NR1A/2B receptors expressed in Xenopus oocytes. The class given is functional, cell-based, Oocyte. The method, boiled down: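 Two-electrode voltage clamp of oocytes expressing cloned NR1A/2B, held at -70 mV in Ca2+-free Ringer (BaCl2 1.8 mM, Hepes 5 mM, pH 7.4). Drugs in DMSO (0.1–1% final) applied by bath perfusion. IC50 from partial 3–5-point concentration-inhibition curves fitted with residual minimum fixed at 0.15. Mean ± SE.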

Experiment [4] has as its target Glutamate NMDA receptor; Grin1/Grin2a (Rattus norvegicus, UniProt P35439+Q00959). Briefly: In vitro inhibitory concentration against NMDA responses at cloned NR1A/2A receptors expressed in Xenopus oocytes. The class given is functional, cell-based, Oocyte.
Experiment [5] concerns Rattus. Briefly: Inhibition of voltage -gated K+ currents was measured by whole cell voltage clamp recordings from dissociated rat superior cervical ganglion neurons at 10 uM. The class given is functional. In outline:
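SCG neurons from 1–4-day-old rat pups, recorded 24–48 h after plating. Whole-cell clamp held at -60 mV; 30-ms steps to +50 mV. Bath solution Hepes/glucose pH 7.4; pipette solution KCl/K-aspartate/EGTA pH 7.3. Compound diluted from 10 mM DMSO stock and applied by local perfusion after control responses. Result given as percent inhibition of sustained K+ current.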

The species entered for experiment [6] is Mus musculus. Briefly: ED50 value was calculated by mouse electric shock assay (MES). The class given is functional. In outline:
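Anticonvulsant testing in mice by maximal electroshock. Compounds dissolved in 0.05 M Tris and given iv. Seizure protection tested at peak activity, 2 min after dosing.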

Structures are written as SMILES.

Sequence of Glutamate NMDA receptor; Grin1/Grin2c (Q00961 whole entry, other chains not shown, the tested form may be a part): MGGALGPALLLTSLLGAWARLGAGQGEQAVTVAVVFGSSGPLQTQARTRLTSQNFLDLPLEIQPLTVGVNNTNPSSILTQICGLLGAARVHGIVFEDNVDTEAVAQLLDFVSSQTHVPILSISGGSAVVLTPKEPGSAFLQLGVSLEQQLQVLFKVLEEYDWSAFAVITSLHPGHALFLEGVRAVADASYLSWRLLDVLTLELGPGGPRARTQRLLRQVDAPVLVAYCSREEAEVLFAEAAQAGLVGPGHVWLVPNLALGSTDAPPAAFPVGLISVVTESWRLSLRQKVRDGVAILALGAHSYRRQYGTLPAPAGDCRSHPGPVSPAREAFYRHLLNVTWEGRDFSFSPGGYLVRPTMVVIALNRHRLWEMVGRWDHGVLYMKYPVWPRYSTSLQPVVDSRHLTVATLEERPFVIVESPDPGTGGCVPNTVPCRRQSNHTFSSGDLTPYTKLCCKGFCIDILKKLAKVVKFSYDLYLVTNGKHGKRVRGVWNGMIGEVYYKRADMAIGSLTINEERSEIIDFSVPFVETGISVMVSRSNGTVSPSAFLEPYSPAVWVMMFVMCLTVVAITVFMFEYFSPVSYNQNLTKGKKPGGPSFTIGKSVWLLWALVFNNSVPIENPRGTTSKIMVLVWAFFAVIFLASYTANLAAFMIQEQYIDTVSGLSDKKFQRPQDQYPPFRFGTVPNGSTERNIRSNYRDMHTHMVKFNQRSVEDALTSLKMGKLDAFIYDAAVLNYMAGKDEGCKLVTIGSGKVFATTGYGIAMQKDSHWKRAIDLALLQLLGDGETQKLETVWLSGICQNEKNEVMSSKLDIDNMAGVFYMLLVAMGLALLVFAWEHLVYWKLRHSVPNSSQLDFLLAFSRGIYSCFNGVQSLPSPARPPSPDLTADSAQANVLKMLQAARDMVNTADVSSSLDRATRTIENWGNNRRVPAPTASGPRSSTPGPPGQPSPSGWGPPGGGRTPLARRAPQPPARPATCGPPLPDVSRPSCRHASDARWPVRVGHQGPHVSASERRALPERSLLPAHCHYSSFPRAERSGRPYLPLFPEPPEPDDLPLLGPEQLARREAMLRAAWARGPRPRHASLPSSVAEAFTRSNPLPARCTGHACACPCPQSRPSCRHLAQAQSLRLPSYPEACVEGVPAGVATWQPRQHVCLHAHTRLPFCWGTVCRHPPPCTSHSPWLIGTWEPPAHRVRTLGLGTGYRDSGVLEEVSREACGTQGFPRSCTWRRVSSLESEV
Sequence of Glutamate NMDA receptor; Grin1/Grin2b (Q00960 whole entry, other chains not shown, the tested form may be a part): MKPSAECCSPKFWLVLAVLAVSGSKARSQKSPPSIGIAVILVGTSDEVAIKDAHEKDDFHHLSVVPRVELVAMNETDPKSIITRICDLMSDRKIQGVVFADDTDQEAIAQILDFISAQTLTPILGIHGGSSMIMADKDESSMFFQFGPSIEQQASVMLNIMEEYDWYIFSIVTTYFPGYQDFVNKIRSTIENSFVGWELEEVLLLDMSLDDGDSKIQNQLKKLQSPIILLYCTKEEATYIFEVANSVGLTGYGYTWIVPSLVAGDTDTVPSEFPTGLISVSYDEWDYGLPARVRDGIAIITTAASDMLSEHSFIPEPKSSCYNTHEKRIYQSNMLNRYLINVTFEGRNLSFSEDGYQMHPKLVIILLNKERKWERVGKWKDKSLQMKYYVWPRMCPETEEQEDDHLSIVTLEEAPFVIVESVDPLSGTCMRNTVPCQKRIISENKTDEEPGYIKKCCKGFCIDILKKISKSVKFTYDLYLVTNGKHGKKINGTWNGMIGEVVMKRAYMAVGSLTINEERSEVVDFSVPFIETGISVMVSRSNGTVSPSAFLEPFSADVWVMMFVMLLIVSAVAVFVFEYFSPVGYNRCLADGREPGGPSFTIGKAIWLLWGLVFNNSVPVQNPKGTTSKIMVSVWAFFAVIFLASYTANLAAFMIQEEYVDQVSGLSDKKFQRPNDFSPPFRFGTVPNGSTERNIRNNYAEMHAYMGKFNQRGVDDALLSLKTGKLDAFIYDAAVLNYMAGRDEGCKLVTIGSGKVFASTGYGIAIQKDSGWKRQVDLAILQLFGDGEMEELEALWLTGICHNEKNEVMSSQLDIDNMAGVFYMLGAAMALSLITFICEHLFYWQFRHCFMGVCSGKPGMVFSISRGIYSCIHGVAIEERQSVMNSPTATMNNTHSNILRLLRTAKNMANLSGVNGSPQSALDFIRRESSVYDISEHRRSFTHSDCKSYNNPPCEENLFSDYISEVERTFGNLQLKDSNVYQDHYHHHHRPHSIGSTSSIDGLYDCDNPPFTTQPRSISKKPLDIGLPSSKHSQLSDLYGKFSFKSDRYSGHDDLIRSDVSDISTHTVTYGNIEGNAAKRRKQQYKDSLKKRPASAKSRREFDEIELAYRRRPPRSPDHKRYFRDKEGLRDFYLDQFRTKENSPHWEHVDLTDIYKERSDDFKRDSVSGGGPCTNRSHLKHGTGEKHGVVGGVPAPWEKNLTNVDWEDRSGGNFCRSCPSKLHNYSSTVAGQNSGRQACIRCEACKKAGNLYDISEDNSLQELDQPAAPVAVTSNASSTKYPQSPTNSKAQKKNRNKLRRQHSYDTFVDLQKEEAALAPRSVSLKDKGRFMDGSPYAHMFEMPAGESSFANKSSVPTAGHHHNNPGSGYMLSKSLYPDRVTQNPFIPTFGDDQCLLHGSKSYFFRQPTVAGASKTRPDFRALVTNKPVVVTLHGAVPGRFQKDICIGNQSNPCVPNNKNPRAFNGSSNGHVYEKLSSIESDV
Sequence of Glutamate NMDA receptor; Grin1/Grin2a (Q00959 whole entry, other chains not shown): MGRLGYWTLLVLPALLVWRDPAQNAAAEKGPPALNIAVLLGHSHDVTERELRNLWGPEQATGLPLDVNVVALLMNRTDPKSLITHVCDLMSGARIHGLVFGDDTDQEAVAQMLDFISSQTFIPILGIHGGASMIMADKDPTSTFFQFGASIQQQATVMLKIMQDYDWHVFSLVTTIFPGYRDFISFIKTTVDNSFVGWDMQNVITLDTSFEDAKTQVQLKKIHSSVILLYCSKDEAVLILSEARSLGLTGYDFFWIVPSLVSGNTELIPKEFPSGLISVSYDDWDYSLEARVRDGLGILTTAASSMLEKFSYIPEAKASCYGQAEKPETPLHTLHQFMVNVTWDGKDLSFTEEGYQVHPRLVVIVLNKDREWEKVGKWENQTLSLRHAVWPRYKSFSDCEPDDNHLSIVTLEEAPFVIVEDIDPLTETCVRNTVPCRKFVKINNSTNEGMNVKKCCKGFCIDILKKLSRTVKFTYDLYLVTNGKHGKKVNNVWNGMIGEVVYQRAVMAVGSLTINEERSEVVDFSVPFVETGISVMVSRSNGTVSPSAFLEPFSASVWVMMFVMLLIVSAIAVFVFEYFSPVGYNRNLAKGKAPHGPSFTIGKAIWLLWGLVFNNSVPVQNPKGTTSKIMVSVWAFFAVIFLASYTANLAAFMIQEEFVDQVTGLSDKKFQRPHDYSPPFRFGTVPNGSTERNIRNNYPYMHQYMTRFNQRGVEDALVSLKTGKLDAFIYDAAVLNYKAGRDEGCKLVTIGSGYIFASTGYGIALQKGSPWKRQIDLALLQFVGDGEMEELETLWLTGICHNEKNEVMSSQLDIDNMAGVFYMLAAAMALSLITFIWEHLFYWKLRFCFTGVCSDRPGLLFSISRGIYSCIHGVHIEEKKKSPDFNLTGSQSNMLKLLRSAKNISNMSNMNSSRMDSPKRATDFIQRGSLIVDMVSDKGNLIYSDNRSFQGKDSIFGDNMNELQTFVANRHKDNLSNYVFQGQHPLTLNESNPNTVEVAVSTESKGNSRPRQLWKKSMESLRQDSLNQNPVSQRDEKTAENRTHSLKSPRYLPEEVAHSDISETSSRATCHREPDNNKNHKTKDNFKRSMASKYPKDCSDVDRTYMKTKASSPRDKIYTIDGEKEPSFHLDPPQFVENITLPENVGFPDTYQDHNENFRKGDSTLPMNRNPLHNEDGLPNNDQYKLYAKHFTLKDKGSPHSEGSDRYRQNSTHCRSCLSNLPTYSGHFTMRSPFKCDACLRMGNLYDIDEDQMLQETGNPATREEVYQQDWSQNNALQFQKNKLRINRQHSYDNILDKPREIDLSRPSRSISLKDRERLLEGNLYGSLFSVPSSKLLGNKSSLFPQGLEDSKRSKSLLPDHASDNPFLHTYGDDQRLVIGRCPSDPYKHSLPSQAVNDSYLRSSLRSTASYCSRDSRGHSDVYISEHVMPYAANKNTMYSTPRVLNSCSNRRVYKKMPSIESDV

What is called IC50 is the concentration that gives 50% inhibition. Read a low IC50 as inhibition by little substance. In general, inhibition refers to the drop in the measured response relative to a control, in per cent. Low values mean little suppression, high ones strong suppression. As a reminder, the ED50 is the dose that gives a 50% effect, or the effect in half of the subjects. Turning to `Cc1ccc(CC2CCN(CCOc3ccc(O)cc3)CC2)cc1`, the concentration for half-maximal inhibition (IC50) is 1.8 µM in experiment [1], above 100 µM in experiment [2], 0.028 µM in experiment [3] and above 100 µM in experiment [4]. Besides, in experiment [5], the inhibition at 10 µM was determined as 67%. Also, the ED50 in experiment [6] is 0.7 mg/kg.

For `OC(CN1CCC(Cc2ccc(F)cc2)CC1)c1ccc(Cl)cc1` (configuration not stated) [ELIPRODIL], the half-maximal inhibitory concentration (IC50) is 3.3 µM in experiment [1], 100 µM in experiment [2], 1.4 µM in experiment [3] and 100 µM in experiment [4]. The inhibition at 10 µM in experiment [5] was determined as 67%. For the same molecule, in experiment [6], the median effective dose (ED50) is 1 mg/kg.

As to `Cc1ccc(CC2(O)CCN(CCOc3ccc(O)cc3)CC2)cc1`, the half-maximal inhibitory concentration (IC50) in experiment [1] is 27 µM; in experiment [2], above 100 µM; in experiment [3], 0.043 µM; in experiment [4], above 100 µM. In addition, the inhibition at 10 µM in experiment [5] worked out at 23%. Further, the ED50 in experiment [6] was 1.5 mg/kg.

As for `Oc1ccc(OCCN2CCC(c3ccccc3)CC2)cc1`, the results for the half-maximal inhibitory concentration (IC50) in experiment [2], in experiment [3] and in experiment [4] were above 100 µM, 7.7 µM and 110 µM, respectively.

`C[C@@H]([C@H](O)c1ccc(O)cc1)N1CCC(Cc2ccccc2)CC1` [(R,S)-IFENPRODIL] displayed a half-inhibitory concentration (IC50) in experiment [1] of 0.22 µM. In experiment [5], this molecule displayed an inhibition at 10 µM of 54%. In addition, in experiment [6], the ED50 is 7 mg/kg.

For the molecule `c1ccc(CC2CCN(CCOc3ccccc3)CC2)cc1`, the half-maximal inhibitory concentration (IC50) in experiment [1] is 0.82 µM; in experiment [2], above 100 µM; in experiment [3], 0.63 µM; in experiment [4] it was above 100 µM. In experiment [5], this molecule had an inhibition at 10 µM of 65%. The median effective dose (ED50) in experiment [6] was 2 mg/kg.

With `Oc1ccc(OCCN2CCC(Cc3ccc(F)cc3)CC2)cc1`, the 50% inhibitory concentration (IC50) is 1.6 µM in experiment [1], above 100 µM in experiment [2], 0.05 µM in experiment [3] and 21 µM in experiment [4]. This molecule also had an inhibition at 10 µM in experiment [5] of 53%. For the same molecule, the 50% effective dose (ED50) in experiment [6] was 3 mg/kg.

On to `Oc1ccc(OCCN2CCC(Cc3ccccc3)CC2)cc1`, for which the IC50 in experiment [1] is 0.47 µM; in experiment [2] it was above 100 µM; in experiment [3] it was 0.025 µM; in experiment [4], above 100 µM. The molecule further showed an inhibition at 10 µM in experiment [5] of 46%. In addition, the median effective dose (ED50) in experiment [6] was 2 mg/kg.
